Bioassay records from PubChem BioAssay.
Only some compounds are listed: those with a hit (about 4.1% of all), similar ones and a draw of the others.
MPTP inh: permeability transition pore inhibition. isolated mouse mitochondria, Ca2+ swelling absorbance, 30 min. inhibition, % at 10 µM. 1.4% of 360,000 active;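 active means inhibition of 50% or more, scaled per plate between neutral and stimulator controls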;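 further: 0% = DMSO wells given calcium and 100% = 1 mM EGTA wells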
MC4R antag cAMP: blocks human MC4R cAMP signaling | MC4R-expressing cells, MTII-stimulated cAMP, LANCE TR-FRET | inhibition, % at 6.5 µM | 0.48% of 360,000 active;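 active means inhibition above its plate's cutoff, the mean of tested wells on that plate plus 3 SD, cut at about 29% in these data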;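 further: 0% = Melanotan II alone and 100% = Melanotan II plus saturating MCL0020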
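Material: human MC4R-expressing U2OS cells. Probe or stimulus: Melanotan II challenge. Dosing: 6.5 µM single dose. Times: 30-min compound, 1-h challenge, 1-h detection, room temperature. Technique: TR-FRET with Eu-cAMP and labeled anti-cAMP, 671 nm. Replication: singlicate.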
ATG4B inh: inhibitors of human ATG4B cysteine protease. Q9Y4P1. ATG4B cleavage of LC3-PLA2, NBD-HPC fluorescence, 1 h. inhibition, % at 8.33 µM. 0.51% of 340,000 active. AID 504462; in the data active means inhibition above about 40%
Target sequence (Q9Y4P1 whole entry, looked up): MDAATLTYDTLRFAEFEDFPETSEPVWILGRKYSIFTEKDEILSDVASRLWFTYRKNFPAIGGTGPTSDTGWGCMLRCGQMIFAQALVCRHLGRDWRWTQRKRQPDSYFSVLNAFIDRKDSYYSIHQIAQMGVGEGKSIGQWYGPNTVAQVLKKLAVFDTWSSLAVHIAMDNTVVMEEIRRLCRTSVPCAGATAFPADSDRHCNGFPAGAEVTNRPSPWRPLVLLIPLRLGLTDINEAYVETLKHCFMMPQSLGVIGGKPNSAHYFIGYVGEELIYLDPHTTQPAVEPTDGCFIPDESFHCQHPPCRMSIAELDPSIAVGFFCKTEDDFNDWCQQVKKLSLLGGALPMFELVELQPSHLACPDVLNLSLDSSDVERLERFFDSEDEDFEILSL
MC4R barr agon: human MC4R agonism via beta-arrestin; P32245; U2OS MC4R beta-arrestin complementation, luminescence; percent of melanotan II response, DMSO zero; activation, % at 8.9 µM; 0.98% of 360,000 active;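 active means activation above a per-plate cutoff, the mean activation of sample wells on that plate plus 3 SD, cut at about 8% in these data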
SMARCA2 act: increases SMARCA2 function in MMTV reporter cells; MG213 cells, MMTV-luciferase reporter, dexamethasone, overnight; activation, % at 9.1 µM; 1% of 370,000 active; AID 652017; in the data active means activation above about 7.8%;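 further: 0% = vehicle wells and 100% = reference activator wells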
MPTP counter: mitochondrial membrane potential, counter-screen. inhibition, % at 10 µM. shares compounds with MPTP inh. 78% of 5,000 active. isolated mitochondria, Rhodamine 123 fluorescence; in the data active means inhibition above about 22%;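 further: 0% = DMSO vehicle and 100% = positive control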
MPTP swell DR: MPTP inhibition, dose response swelling confirmation; isolated mitochondria swelling, absorbance; 58% of 780 active; shares compounds with MPTP inh; IC50, µM; in the data active means IC50 below about 20 µM
MPTP counter DR: counter-screen for mitochondrial permeability transition pore inhibitors, dose response; IC50, µM; AID 651564; isolated mitochondria counterscreen, fluorescence read-out; 49% of 780 active; shares compounds with MPTP inh; in the data active means IC50 below about 80 µM
An asterisk follows results filed as active; i = inactive; nt = no result given.

SMILES | MPTP inh | MC4R antag cAMP | ATG4B inh | MC4R barr agon | SMARCA2 act | MPTP counter | others
CCCCCCc1cc2cc(S(=O)(=O)c3ccc(Cl)cc3)c(=O)oc2cc1O | 101* | 2 | -4 | 4 | 0 | 94*
Cc1ccc(C)c(NC(=O)N2CCc3ccccc3C2)c1 | 0 | 11 | -4 | -2 | 3 | nt
O=C(CCN1C(=O)/C(=C/c2cccc(Br)c2)SC1=S)Nc1cccnc1 | 52* | 6 | 7 | -2 | 0 | 9 | MPTP swell DR=>100;MPTP counter DR=20*
CCCCNC(=O)[C@@H]1CC=C[C@@H]2CCN(Cc3ccc(Cl)c(Cl)c3)C(=O)[C@@H]21 | 0 | 10 | -4 | 5 | -2 | nt
O=c1cc(C(F)(F)F)[nH]c2c(C(F)(F)F)cccc12 | 64* | 6 | -1 | -1 | nt | 98*
CCOC(=O)c1sc(NC(=O)Nc2ccccc2F)nc1C | 58* | 4 | 1 | 3 | -2 | 68*
Cc1occc1-c1nnc(SCC(=O)Nc2ccccn2)n1-c1ccccc1 | nt | nt | nt | nt | -3 | nt
O=C1S/C(=C\c2ccc(O)c([N+](=O)[O-])c2)C(=O)N1Cc1cccc([N+](=O)[O-])c1 | 100* | -6 | 33 | 1 | -2 | 61*
Cc1ccc(C(=O)OC(C)C(=O)NC2CCCCC2)cc1S(=O)(=O)N1CCCCC1 (stereo unspecified) | -1 | 4 | -5 | 0 | -1 | nt
CCC1=Nc2cc(C(=O)NCCN3CCOCC3)ccc2Sc2ccc(C)cc21 | 0 | 3 | 3 | 2 | 3 | nt
CC(=O)c1ccc(NS(=O)(=O)c2ccc([N+](=O)[O-])cc2)cc1 | -1 | 3 | 1 | -1 | -5 | nt
COc1cc(NC(=O)c2cc(C)no2)c(OC)cc1Cl | -1 | 1 | -2 | 0 | 0 | nt
COC(=O)C1=C(C)N(C)C(=NCc2ccccc2)NC1c1ccc(F)cc1 (stereo unspecified) | nt | nt | nt | nt | -6 | nt
Cc1ccc(NC(=O)CNc2ccc(Cl)c(Cl)c2)cc1S(=O)(=O)N(C)C | 96* | 24 | -10 | 2 | -6 | 94*
Cc1cc(OCC(=O)Nc2ccncc2)ccc1Cl | 98* | 4 | 0 | 0 | -3 | 88*
O=C(Nc1ccccc1)Nc1csc2ccccc12 | 84* | 8 | -16 | 5 | 3 | 85*
Brc1ccc(N/N=C(/N=Nc2nn[nH]n2)c2ccccc2)cc1 | 85* | 25 | 37 | -3 | -6 | 30*
Cc1c[nH]c2cccc(-c3cc4ccccc4o3)c12 | nt | nt | nt | nt | -3 | nt
Cc1oc(S(=O)(=O)N2CCCCC2)cc1NC(=O)Nc1ccc(Cl)cc1 | 84* | 6 | -9 | 1 | -3 | 79*
CC(NC(=S)Nc1cccc(C(F)(F)F)c1)C(C)(C)C (stereo unspecified) | 94* | 2 | 0 | 3 | -1 | 95*
CC(C)(C)N/N=C/c1cc(Cl)cc([N+](=O)[O-])c1O | 93* | 16 | 10 | 3 | -1 | 54*
Cc1ccc(S(=O)(=O)N2CCOCC2)cc1C(=O)OCC(=O)NC1CCCCC1 | 0 | 12 | 0 | 3 | -1 | nt
C=CCC(C(=O)Oc1c(C(C)(C)C)cc(C)cc1C(C)(C)C)c1ccccc1 (stereo unspecified) | 55* | 3 | -3 | -1 | 0 | -9 | MPTP swell DR=6.9*;MPTP counter DR=>80
O=C(Nc1ccc(Cl)cc1)N1CCN(c2ccccc2)CC1 | 66* | 4 | -13 | -2 | -1 | 75*
COc1ccc(Nc2nc3ccccc3nc2NS(=O)(=O)c2cccs2)cc1 | 61* | -1 | -3 | -1 | -3 | 64*
SMILES | MPTP inh | MC4R antag cAMP | ATG4B inh | MC4R barr agon | SMARCA2 act | MPTP counter | others
COC(=O)COc1ccc(S(=O)(=O)N2CCCCC2)cc1[N+](=O)[O-] | 0 | 12 | 5 | 0 | -2 | nt
Cc1cc(NC(=O)COc2cc(F)cc(F)c2)n(-c2ccccc2)n1 | nt | nt | nt | nt | 5 | nt
CCc1nn2cc(C(=O)c3cc(Cl)ccc3O)cnc2c1-c1ccc(F)cc1 | 100* | 5 | 14 | -1 | -2 | 93*
COC(=O)C1=C(C)N(Cc2ccc(Br)cc2)C(=S)NC1c1cccc(OC)c1 (stereo unspecified) | nt | nt | nt | nt | -3 | nt
Cn1ncc2c(Nc3ccc(Br)cc3)nc(Nc3ccc(Br)cc3)nc21 | 0 | 6 | 5 | 0 | -4 | nt
O=C(Cc1ccc([N+](=O)[O-])cc1)Nc1ccc(Cl)cc1 | 68* | 8 | -9 | -1 | -5 | 76*
Cc1ccc(C2(CCNC(C)c3cccs3)CCOC(C(C)C)C2)cc1 (stereo unspecified) | 91* | 24 | -5 | 1 | -1 | -14 | MPTP swell DR=12*;MPTP counter DR=59*
N#C/C(=N\Nc1ccc(S(=O)(=O)N2CCOCC2)cc1)C(N)=S | 5 | 2 | 3 | -2 | -3 | nt
CCOC(=O)c1c(-c2ccc(C)o2)csc1NC(=O)CSc1nnc(C)s1 | 5 | 28 | -24 | -2 | -3 | nt
COc1cccc(NC(=O)CSc2nnc(Cn3cnc([N+](=O)[O-])n3)n2C)c1 | 11 | -4 | -1 | 4 | -1 | nt
CCOc1ccc(C(=O)Nc2ccc3nc(N4CCN(CC)CC4)cc(C)c3c2)cc1 | -1 | -3 | -4 | 3 | -2 | nt
CCOC(=O)CNC(=O)CSc1nnc(-c2ccccc2)n1CC | nt | nt | nt | nt | 3 | nt
Cc1cccc(OCCCSc2nc3ccccc3[nH]2)c1 | 51* | 4 | -1 | -1 | -4 | 64*
CCOCCn1c(CN2CCN(c3ccc(F)cc3)CC2)nc2c1c(=O)n(C)c(=O)n2C | 0 | 17 | 5 | 1 | -1 | nt
Cc1cc(C(=O)N/N=C/c2ccc(-c3cccc(Br)c3)o2)n[nH]1 | 4 | 0 | -2 | 4 | -3 | nt
CC1CCC(C(C)C)C(OCC(O)CNC(C)c2ccccc2)C1 (stereo unspecified) | 77* | 9 | 1 | 8.3* | -3 | 25*
Cc1ccc(OCCCCN2CCCCC2)c(C)c1 | -1 | -1 | 0 | 1 | 3 | nt
O=C1c2cc(Br)ccc2N(Cc2ccc(Br)cc2)S(=O)(=O)C1c1cc(Cl)c(Cl)cc1[N+](=O)[O-] (stereo unspecified) | 66* | 5 | 68* | 0 | nt | 18
CC1(C)CC(c2nc(-c3ccc(Cl)cc3)cs2)CCS1 (stereo unspecified) | 78* | 1 | -3 | 4 | 1 | 0 | MPTP swell DR=>100;MPTP counter DR=58*
COc1ccc(C2=NCC(CSc3nnc(-c4ccc5c(c4)OCO5)o3)S2)cc1 (stereo unspecified) | 58* | 6 | -17 | 0 | 3 | 81*
Cc1ccccc1OCC(=O)Nc1ccccc1N1CCCCC1 | 7 | 16 | 26 | 1 | -1 | nt
Cc1ccc(Nc2ccc([N+](=O)[O-])cn2)cc1Cl | 75* | -4 | -2 | 2 | 0 | 69*
